Published values of several laboratories.
ESR1: Estrogen receptor (ESR1, Homo sapiens, UniProt P03372)
ADRA2C: Alpha-2C adrenergic receptor (ADRA2C, Homo sapiens, UniProt P18825)
CA14: Carbonic anhydrase 14 (CA14, Homo sapiens, UniProt Q9ULX7)
PIK3C3: Phosphatidylinositol 3-kinase catalytic subunit type 3 (PIK3C3, Homo sapiens, UniProt Q8NEB9)
nupG: nupG (Escherichia coli, UniProt P0AFF4)

SMILES	target	read-out	action	technique	setting	quantity	value
COc1ccccc1/C=C/C(=O)NC(=S)Nc1ccc(S(=O)(=O)N(C)c2ccccc2)cc1	G-protein coupled receptor 55 (GPR55, Homo sapiens, UniProt Q9Y2T6)	β-arrestin recruitment	agonist	–	–	EC50	0.3 µM
C[C@]12CC[C@H](O)CC1=CC[C@@H]1[C@@H]2CC[C@]2(C)C(c3cccnc3)=CC[C@@H]12	ESR1	ligand displacement in cells	–	radioligand	–	Ki	0.39 µM
CCC(S)C(C)CO (stereo not drawn)	OR2M3 (Homo sapiens, UniProt Q8NG83)	cAMP	agonist	luciferase	–	EC50	1.4 µM
CCOCc1nc(O)c(-c2nnc(Cc3ccc(Cl)cn3)o2)c(O)c1-c1c(OC)cccc1OC	Apelin receptor (APLNR, Homo sapiens, UniProt P35414)	cell-free assay	–	radioligand	–	Kd	0.00015 µM
Nc1ccnc2ccccc12	ADRA2C	ligand displacement	–	radioligand	cell membranes	Ki	81.3 µM
C[C@H]1Oc2cc(cnc2N)-c2c(nn(C)c2C#N)CN(C)C(=O)c2ccc(F)cc21	Mitogen-activated protein kinase kinase kinase 13 (MAP3K13, Homo sapiens, UniProt O43283)	cell-free assay	–	–	lysate	Ki	0.0327 µM
Cc1occc(=O)c1O	CA14	enzyme activity	inhibitor	stopped-flow	–	Ki	7.2 µM
CCOC(=O)[C@@]12C[C@@H]1[C@@H](n1ccc3c(NC)nc(C#Cc4ccccc4)nc31)[C@H](O)[C@@H]2O	Nociceptin receptor (OPRL1, Homo sapiens, UniProt P41146)	ligand displacement	–	radioligand	–	Ki	> 10 µM
CCC(=O)N1CCC(C(=O)N(C)CC(=O)N2CCN(c3nc(-c4cnc(N)nc4C(F)F)nc(N4CCOCC4)n3)CC2)CC1	PIK3C3	binding	–	competition with immobilised ligand	–	Kd	0.405 µM
CCCCN1CCC(COC(=O)c2ccc(N)c(OCF)c2)CC1	ADRA2C	cell-free assay	–	radioligand	–	Ki	0.778 µM
C[C@]12CCC3=C4CCC(=O)C=C4CC[C@H]3[C@@H]1CC[C@@]2(O)CC#N	ESR1	reporter gene	agonist	–	–	EC50	> 25 µM
On1ccccc1=S	CA14	enzyme activity	inhibitor	stopped-flow	–	Ki	7.1 µM
Nc1ccn([C@@H]2O[C@H](CO)[C@@H](O)[C@H]2O)c(=O)n1	nupG	binding	–	ITC	–	Kd	144 µM
C=CC(=O)N1CCC(C(=O)NCC(=O)N2CCN(c3nc(-c4cnc(N)nc4C(F)F)nc(N4CCOCC4)n3)CC2)CC1	PIK3C3	binding	–	competition with immobilised ligand	–	Kd	0.054 µM
CCCOc1cccc2nc(N)n(Cc3ccc(Cl)c(Cl)c3)c12	Pteridine reductase (PTR1, Trypanosoma brucei brucei, UniProt O76290)	enzyme activity	inhibitor	absorbance	–	Ki	0.05 µM
Oc1ccccc1F	Iodotyrosine deiodinase (Haliscomenobacter hydrossis, UniProt F4KU78)	binding	–	fluorescence	–	Kd	20000 µM
COc1ccc2c(c1)c(CC(=O)O)c(C)n2C(=O)c1ccc(Cl)cc1	Peroxisome proliferator-activated receptor gamma (Pparg, Mus musculus, UniProt P37238)	reporter gene	agonist	luciferase	–	EC50	12.1 µM
ON=Cc1ccc(-c2ccc(O)c(F)c2)c(Cl)c1O	ESR1	reporter gene	agonist	luciferase	–	EC50	1.63 µM
CCCC[C@H](NC(=O)[C@H](C)c1c(C)[nH]c2ccc(O)cc12)c1ncc(-c2cc3ccccc3nc2OC)[nH]1	Prostaglandin E2 receptor EP3 subtype (PTGER3, Homo sapiens, UniProt P43115)	cell-free assay	–	–	–	Ki	5.32 µM
Cc1cn([C@H]2C[C@H](O)[C@@H](CO)O2)c(=O)[nH]c1=O	nupG	binding	–	ITC	–	Kd	162 µM
CCCNc1nc2ccccc2n1Cc1ccc(Cl)cc1	ADRA2C	ligand displacement	–	radioligand	–	Ki	0.434 µM
